# From ChEMBL document CHEMBL4229443, “Activation studies with amines and amino acids of the α-carbonic anhydrase from the pathogenic protozoan Trypanosoma cruzi” (Bioorg Med Chem, 2018)
# Compound: N[C@@H](Cc1c[nH]c2ccccc12)C(=O)O
# Assay: Activation of Trypanosoma cruzi CA assessed as Kcat at 10 uM preincubated for 15 mins followed by CO2 addition by stopped-flow assay (reference value: 1.2 10^6/s)
# How it was run: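 kcat of recombinant TcCA measured with 10 µM activator after 15 min pre-incubation at room temperature. Stopped-flow CO2 hydration in 10 mM Hepes pH 7.5 with 0.1 M Na2SO4 and 0.2 mM phenol red (557 nm), 25 °C. Initial velocities from the first 5–10% of the reaction, uncatalyzed rate subtracted. Mean of at least three determinations.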
protein,measurement,value
"Carbonic anhydrase-like protein, putative (Trypanosoma cruzi (strain CL Brener)), Q4CVY4 (protein) MTCGIRRGEGREGSKMVKAVIFSLLCLHVHALMSPVSAENGYTTAGLPREKPQGPQWGYTNLTAWPKLCQTGKQQSPVSFSELQPNEVVHRKDMGPLVFSRDCKFAAEKTSLKIENEVNTISVRFIPLDDPTNKFPSLCTVRDPTDPDSPEYHLVSMHFHSPAEHVLPCANPDAELHLVFAHTQQSRQPHLMVVVVQLVASDKINSTSVAALKHILLDGSLPPKRAVTTCTLTENMTIAGFLPQSGSYFAYNGSLTTPPCTEGVLFVVLTSPQIISKTALERLVEAFQRARPGNHNGNHRPTQPLNGRVVYHFVDMHHMNYSMCMRDMENHHTNSSQMAGMSGAMQHMNCSMCMRNMENHHKNSSQMEGMSGAMQHMNCSMCMRNMENHHKNSSQMAGMSGAMQHMNCSMCMRNMENHHTNSSQMAGMSGAMQHMNCSMCMRNMENHHKNSSQMAGMSGAMQHMNCSMCMRNMENHHTNSSQMAGMSGAMQHMNCSMCMRNMENHHTNSSQMAGMSGAMQHMNCSMCMRNMENHHKNSSQMEGMSSEEMSMMERSANESSGAQLAGLASEENATNTSSAPANKWPHQFNSRERLFLIAAALVLLLVTFILYRWRNSSARETETESLFRSHEGYGTTNP",kcat,7.8 ×10⁶ /s
